Laboratory results taken from ChEMBL document CHEMBL3259767, “Design, synthesis and biological evaluation of Pontin ATPase inhibitors through a molecular docking approach” (Bioorg Med Chem Lett, 2014).
pIC50: −log10 of the molar value. Values belong to the molecule of their own block, whether it stands above or below them. The source made the active and inactive calls. The calls are words filed in the database; no cut-off is given here.

How the values were obtained:
HL-60 [1] = experiment: Induction of apoptosis in human HL60 cells assessed as caspase 3 activity measured as cleavage of DEVD at 5 uM after 24 hrs by FACS analysis relative to control; assay type: functional
Outline: (§1)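 Caspase 3 activity was read in HL60 cells after 24 or 48 h treatment at 5–50 µM, with doxorubicin 1 µM as positive control. Activity is expressed relative to untreated HL60, set at 100.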

[2] = target: RuvB-like 1 (Homo sapiens) (UniProt Q9Y265); experiment: Inhibition of human recombinant his-tagged pontin expressed in Escherichia coli BL21 assessed as reduction in inorganic phosphate release at 100 uM after 10 mins by malachite green-based colorimetric assay
Outline: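 Pontin ATPase activity was measured as inorganic phosphate release by malachite green assay, with compounds tested at 100 µM.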

MCF7 = experiment: Antiproliferative activity against human MCF7 cells at 10 uM after 72 hrs; assay type: functional, cell-based
Outline: (§2)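 Cells exposed to compound for 72 h. IC50 values come from KB and HL60 cells. Single-point screening was run at 10^-5 M.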

HCT-116 = experiment: Antiproliferative activity against human HCT116 cells at 10 uM after 72 hrs; assay type: functional, cell-based; outline: as §2
HL-60 [3] = experiment: Antiproliferative activity against human HL60 cells at 10 uM after 72 hrs; assay type: functional, cell-based; outline: as §2
KB [4] = experiment: Antiproliferative activity against human KB cells at 10 uM after 72 hrs; assay type: functional, cell-based; outline: as §2
HL-60 [5] = experiment: Antiproliferative activity against human HL60 cells after 72 hrs; assay type: functional, cell-based; conditions: HL-60, 72 h; outline: as §2
KB [6] = experiment: Antiproliferative activity against human KB cells after 72 hrs; assay type: functional, cell-based; outline: as §2
[7] = Antiproliferative activity against human EPC cells after 72 hrs; assay type: cell-based
HL-60 [8] = experiment: Induction of apoptosis in human HL60 cells after 24 to 48 hrs by FACS analysis; assay type: functional, cell-based
Outline: (§3)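 HL60 cells were labelled with annexin and 7-AAD after 24 or 48 h exposure at 5, 20 or 50 µM, with doxorubicin 100 nM as reference. FACS sorted cells into intact, early apoptotic, late apoptotic and necrotic fractions, given as percentages.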

HL-60 [9] = experiment: Induction of apoptosis in human HL60 cells at 20 uM after 24 hrs by FACS analysis; assay type: functional, cell-based; outline: as §3
HL-60 [10] = experiment: Induction of apoptosis in human HL60 cells at 20 uM after 48 hrs by FACS analysis; assay type: functional, cell-based; outline: as §3
HL-60 [11] = experiment: Induction of apoptosis in human HL60 cells at 50 uM after 24 hrs by FACS analysis relative to control; assay type: functional; outline: as §3
HL-60 [12] = experiment: Induction of apoptosis in human HL60 cells assessed as caspase 3 activity measured as cleavage of DEVD at 10 uM after 24 hrs by FACS analysis relative to control; assay type: functional; outline: as §1
HL-60 [13] = experiment: Induction of apoptosis in human HL60 cells assessed as caspase 3 activity measured as cleavage of DEVD at 20 uM after 24 hrs by FACS analysis relative to control; assay type: functional; outline: as §1
HL-60 [14] = experiment: Induction of apoptosis in human HL60 cells assessed as caspase 3 activity measured as cleavage of DEVD at 50 uM after 24 hrs by FACS analysis relative to control; assay type: functional; outline: as §1
HL-60 [15] = experiment: Induction of apoptosis in human HL60 cells assessed as caspase 3 activity measured as cleavage of DEVD at 5 uM after 48 hrs by FACS analysis relative to control; assay type: functional; outline: as §1
HL-60 [16] = experiment: Induction of apoptosis in human HL60 cells assessed as caspase 3 activity measured as cleavage of DEVD at 10 uM after 48 hrs by FACS analysis relative to control; assay type: functional; outline: as §1
HL-60 [17] = experiment: Induction of apoptosis in human HL60 cells assessed as caspase 3 activity measured as cleavage of DEVD at 20 uM after 48 hrs by FACS analysis relative to control; assay type: functional; outline: as §1
HL-60 [18] = experiment: Induction of apoptosis in human HL60 cells assessed as caspase 3 activity measured as cleavage of DEVD at 50 uM after 48 hrs by FACS analysis relative to control; assay type: functional; outline: as §1
HL-60 [19] = experiment: Induction of apoptosis in human HL60 cells assessed as caspase 3 activity measured as cleavage of DEVD after 24 to 48 hrs by FACS analysis relative to control; assay type: functional, cell-based; outline: as §1
HL-60 [20] = experiment: Induction of necrosis in human HL60 cells assessed as LDH release at >20 uM after 24 hrs; assay type: functional, cell-based
Outline: (§4)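 Necrosis marker: LDH released into the culture medium and total LDH were measured in HL60 cells after 24 or 48 h treatment at 5–50 µM, with doxorubicin 1 µM as control.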

HL-60 [21] = experiment: Induction of necrosis in human HL60 cells assessed as decrease in total LDH after 48 hrs; assay type: functional, cell-based; outline: as §4
HL-60 [22] = experiment: Cell cycle arrest in human HL60 cells assessed as accumulation at subG1 phase at 5 uM after 24 hrs by propidium iodide-based flow cytometry (reference value: 1.2 %); assay type: functional
Outline: (§5)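 HL60 cells were treated for 24 h at 5, 20 or 50 µM, with doxorubicin 50 nM as control. DNA was stained with propidium iodide and analysed by flow cytometry. Results are the percentage of cells in subG1, G0/G1, S and G2/M.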

HL-60 [23] = experiment: Cell cycle arrest in human HL60 cells assessed as accumulation at subG1 phase at 20 uM after 24 hrs by propidium iodide-based flow cytometry (reference value: 1.2 %); assay type: functional; outline: as §5
HL-60 [24] = experiment: Cell cycle arrest in human HL60 cells assessed as accumulation at subG1 phase at 50 uM after 24 hrs by propidium iodide-based flow cytometry (reference value: 1.2 %); assay type: functional; outline: as §5
HL-60 [25] = experiment: Cell cycle arrest in human HL60 cells assessed as accumulation at G0/G1 phase at 5 uM after 24 hrs by propidium iodide-based flow cytometry (reference value: 47.6 %); assay type: functional; outline: as §5
HL-60 [26] = experiment: Cell cycle arrest in human HL60 cells assessed as accumulation at G0/G1 phase at 20 uM after 24 hrs by propidium iodide-based flow cytometry (reference value: 47.6 %); assay type: functional; outline: as §5
HL-60 [27] = experiment: Cell cycle arrest in human HL60 cells assessed as accumulation at G0/G1 phase at 50 uM after 24 hrs by propidium iodide-based flow cytometry (reference value: 47.6 %); assay type: functional; outline: as §5
HL-60 [28] = experiment: Cell cycle arrest in human HL60 cells assessed as accumulation at S phase at 5 uM after 24 hrs by propidium iodide-based flow cytometry (reference value: 48.7 %); assay type: functional; outline: as §5
HL-60 [29] = experiment: Cell cycle arrest in human HL60 cells assessed as accumulation at S phase at 20 uM after 24 hrs by propidium iodide-based flow cytometry (reference value: 48.7 %); assay type: functional; outline: as §5
HL-60 [30] = experiment: Cell cycle arrest in human HL60 cells assessed as accumulation at S phase at 50 uM after 24 hrs by propidium iodide-based flow cytometry (reference value: 48.7 %); assay type: functional; outline: as §5
HL-60 [31] = experiment: Cell cycle arrest in human HL60 cells assessed as accumulation at G2/M phase at 5 uM after 24 hrs by propidium iodide-based flow cytometry (reference value: 2.5 %); assay type: functional; outline: as §5
HL-60 [32] = experiment: Cell cycle arrest in human HL60 cells assessed as accumulation at G2/M phase at 20 uM after 24 hrs by propidium iodide-based flow cytometry (reference value: 2.5 %); assay type: functional; outline: as §5
HL-60 [33] = experiment: Cell cycle arrest in human HL60 cells assessed as accumulation at G2/M phase at 50 uM after 24 hrs by propidium iodide-based flow cytometry (reference value: 2.5 %); assay type: functional; outline: as §5
HL-60 [34] = experiment: Cell cycle arrest in human HL60 cells assessed as accumulation at subG1 phase after 24 hrs by propidium iodide-based flow cytometry; assay type: functional; outline: as §5
HL-60 [35] = experiment: Induction of necrosis in human HL60 cells assessed as decrease in total LDH at 1 uM after 48 hrs; assay type: functional, cell-based; outline: as §4

Chain of RuvB-like 1 (Homo sapiens) (Q9Y265 whole entry): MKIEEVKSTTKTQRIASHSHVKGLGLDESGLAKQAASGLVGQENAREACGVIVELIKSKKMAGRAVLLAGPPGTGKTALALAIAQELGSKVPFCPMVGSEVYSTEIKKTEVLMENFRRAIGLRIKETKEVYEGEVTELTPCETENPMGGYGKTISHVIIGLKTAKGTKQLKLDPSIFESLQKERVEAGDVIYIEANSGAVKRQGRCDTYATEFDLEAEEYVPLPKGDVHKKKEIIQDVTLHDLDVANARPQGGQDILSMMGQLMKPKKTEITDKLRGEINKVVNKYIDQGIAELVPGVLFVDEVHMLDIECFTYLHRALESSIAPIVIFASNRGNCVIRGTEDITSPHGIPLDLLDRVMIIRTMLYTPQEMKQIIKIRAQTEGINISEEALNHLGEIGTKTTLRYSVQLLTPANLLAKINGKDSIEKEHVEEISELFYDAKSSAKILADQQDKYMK

Structure (SMILES): COc1cccc2c1C(=O)c1c(O)c3c(c(O)c1C2=O)C[C@@](O)(C(=O)CO)C[C@@H]3O[C@H]1C[C@H](N)[C@H](O)[C@H](C)O1
Activity (HL-60 [35]): Active

Structure (SMILES): N[C@@H](Cc1c[nH]c2ccccc12)C(=O)Nc1ccc(-c2c(O)c3ccccc3[nH]c2=O)cc1
Activity (MCF7): inactive
Activity (HCT-116): inactive
Activity (HL-60 [3]): inactive
Activity (KB [4]): inactive

Now from value to molecule, other results behind:

inhibition [2]: Active
pIC50 (HL-60 [5]): 4.82
pIC50 (KB [6]): 5.05
Structure (SMILES): N[C@@H](Cc1c[nH]c2ccccc12)C(=O)Nc1ccc(-c2c(O)c(-c3ccccc3)c[nH]c2=O)cc1
Activity (HL-60 [1]): 116%
Activity (MCF7): Active
Activity (HCT-116): Active
Activity (HL-60 [3]): Active
Activity (KB [4]): Active
pIC50 [7]: 4.60
Activity (HL-60 [8]): Dose-dependent effect
Activity (HL-60 [9]): Active
Activity (HL-60 [10]): Active
Activity (HL-60 [11]): 95%
Activity (HL-60 [12]): 111%
Activity (HL-60 [13]): 134%
Activity (HL-60 [14]): 306%
Activity (HL-60 [15]): 119%
Activity (HL-60 [16]): 131%
Activity (HL-60 [17]): 247%
Activity (HL-60 [18]): 169%
Activity (HL-60 [19]): Dose-dependent effect
Activity (HL-60 [20]): Active
Activity (HL-60 [21]): Dose-dependent effect
Activity (HL-60 [22]): 2.7%
Activity (HL-60 [23]): 10.9%
Activity (HL-60 [24]): 69.5%
Activity (HL-60 [25]): 48.3%
Activity (HL-60 [26]): 46.8%
Activity (HL-60 [27]): 14.7%
Activity (HL-60 [28]): 44.7%
Activity (HL-60 [29]): 34.4%
Activity (HL-60 [30]): 14.6%
Activity (HL-60 [31]): 4.3%
Activity (HL-60 [32]): 8%
Activity (HL-60 [33]): 1.3%
Activity (HL-60 [34]): Dose-dependent effect

inhibition [2]: inactive
Structure (SMILES): O=C(O)[C@@H](Cc1c[nH]c2ccccc12)NCc1ccc(-c2c(O)c3ccccc3[nH]c2=O)cc1
Activity (MCF7): inactive
Activity (HCT-116): inactive
Activity (HL-60 [3]): inactive
Activity (KB [4]): inactive

inhibition [2]: inactive
Structure (SMILES): O=C(O)[C@H](Cc1c[nH]c2ccccc12)NCc1ccc(-c2c(O)c3ccccc3[nH]c2=O)cc1
Activity (MCF7): inactive
Activity (HCT-116): inactive
Activity (HL-60 [3]): inactive
Activity (KB [4]): inactive
